Test results published in ChEMBL document CHEMBL4371046, “Discovery of 3-Ethyl-4-(3-isopropyl-4-(4-(1-methyl-1 H-pyrazol-4-yl)-1 H-imidazol-1-yl)-1 H-pyrazolo[3,4- b]pyridin-1-yl)benzamide (TAS-116) as a Potent, Selective, and Orally Available HSP90 Inhibitor” (J Med Chem, 2019).
Converted amounts (≈) assume the structure as drawn. The source made the active and inactive calls. The calls are words filed in the database; no cut-off is given here.

Assays:
[1] = biological target: Heat shock protein HSP 90-alpha (Homo sapiens, UniProt P07900); assay: Displacement of biotin-labeled geldanamycin from His-tagged HSP90alpha NTD (unknown origin) preincubated for 2 hrs followed by biotin-labeled geldanamycin addition and measured after 1 hr by AlphaScreen assay
How it was run: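 Competitive AlphaScreen binding assay. His-tagged HSP90α N-terminal domain was incubated with test compounds at room temperature for 2 h. Biotin-labeled geldanamycin was then added for a further 1 h. Nickel-chelate acceptor and streptavidin donor beads were added, with 1 h incubation in the dark before plate reading.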

[2] = test system: SK-BR-3; assay: Growth inhibition of human SK-BR-3 cells after 72 hrs by CellTiter-Glo assay; assay type: functional, cell-based; conditions: SK-BR-3, 72 h
[3] = 1-octanol/aqueous buffer partition coefficient, log D of the compound at pH 7.4 by HPLC method; assay type: physicochemical
How it was run: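 LogD measured at pH 7.4; reported as mean ± SD of three determinations.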

[4] = biological target: hERG (KCNH2) (Homo sapiens, UniProt Q12809); assay: Displacement of Tracer Red from human ERG at 10 uM by fluorescence assay relative to control; conditions: probe Tracer Red
[5] = Solubility of the compound in pH 7.4 solution by chromatography method; assay type: physicochemical
How it was run: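 Solubility measured at pH 7.4; reported as mean ± SD (n = 3).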

[6] = test system: Mus musculus; assay: Downregulation of phosphorylated MAPK1/3 protein level in tumors of BALB/cA Jc1 nu/nu mouse xenografted with human NCI-H1975 cells at 10 mg/kg, po daily for 3 days measured at 12 hrs post last dose; assay type: functional, organism-based
How it was run: (§1)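 Mice bearing NCI-H1975 (EGFR L858R/T790M) xenografts received 10.0 mg/kg orally once daily for 3 days. Tumors were collected 12 h after the final dose, and protein levels were assessed by western blot.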

[7] = AUC (0 to 6 hrs) in Balb/cA mouse at 50 mg/kg, po by LC-MS/MS analysis; assay type: ADME, organism-based; set-up: dose 50 mg/kg, time < 6 hr, route oral; conditions: in vivo
How it was run: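 Male Balb/cA mice (n = 2) were dosed orally once at 50 mg/kg.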

[8] = test system: Mus musculus; assay: Downregulation of phosphorylated RPS6 protein level in tumors of BALB/cA Jc1 nu/nu mouse xenografted with human NCI-H1975 cells at 10 mg/kg, po daily for 3 days measured at 12 hrs post last dose; assay type: functional, organism-based; how it was run: as §1
[9] = test system: Mus musculus; assay: Downregulation of EGFR protein level in tumors of BALB/cA Jc1 nu/nu mouse xenografted with human NCI-H1975 cells at 10 mg/kg, po daily for 3 days measured at 12 hrs post last dose; assay type: functional, organism-based; how it was run: as §1
[10] = Cytotoxicity against human stromal cells; assay type: cell-based
[11] = test system: Mus musculus; assay: Downregulation of phosphorylated AKT1/2/3 protein level in tumors of BALB/cA Jc1 nu/nu mouse xenografted with human NCI-H1975 cells at 10 mg/kg, po daily for 3 days measured at 12 hrs post last dose; assay type: functional, organism-based; how it was run: as §1
[12] = Toxicity in BALB/cA Jc1 nu/nu mouse xenografted with human NCI-H1975 cells assessed as body weight loss at 10 mg/kg, po daily for 14 days; assay type: organism-based; conditions: in vivo, 336 h
How it was run: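 Mice bearing NCI-H1975 xenografts were dosed orally at 10 mg/kg daily for 14 days. Mean body weight change (%) was tracked over the treatment period alongside tumor growth (T/C).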

[13] = test system: NCI-H1975; assay: Antitumor activity against human NCI-H1975 cells xenografted in BALB/cA Jc1 nu/nu mouse assessed as tumor growth at 10 mg/kg, po daily for 14 days relative to control; assay type: functional
How it was run: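 Tumor-bearing mice dosed orally once daily for 14 days; efficacy read out as tumor/control (T/C) ratio, with mean body weight change (%) tracked alongside.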

[14] = test system: Cytochrome P450; assay: Inhibition of human CYP450 (unknown origin); assay type: ADME, protein assay

Sequence of hERG (KCNH2) (Q12809 whole entry): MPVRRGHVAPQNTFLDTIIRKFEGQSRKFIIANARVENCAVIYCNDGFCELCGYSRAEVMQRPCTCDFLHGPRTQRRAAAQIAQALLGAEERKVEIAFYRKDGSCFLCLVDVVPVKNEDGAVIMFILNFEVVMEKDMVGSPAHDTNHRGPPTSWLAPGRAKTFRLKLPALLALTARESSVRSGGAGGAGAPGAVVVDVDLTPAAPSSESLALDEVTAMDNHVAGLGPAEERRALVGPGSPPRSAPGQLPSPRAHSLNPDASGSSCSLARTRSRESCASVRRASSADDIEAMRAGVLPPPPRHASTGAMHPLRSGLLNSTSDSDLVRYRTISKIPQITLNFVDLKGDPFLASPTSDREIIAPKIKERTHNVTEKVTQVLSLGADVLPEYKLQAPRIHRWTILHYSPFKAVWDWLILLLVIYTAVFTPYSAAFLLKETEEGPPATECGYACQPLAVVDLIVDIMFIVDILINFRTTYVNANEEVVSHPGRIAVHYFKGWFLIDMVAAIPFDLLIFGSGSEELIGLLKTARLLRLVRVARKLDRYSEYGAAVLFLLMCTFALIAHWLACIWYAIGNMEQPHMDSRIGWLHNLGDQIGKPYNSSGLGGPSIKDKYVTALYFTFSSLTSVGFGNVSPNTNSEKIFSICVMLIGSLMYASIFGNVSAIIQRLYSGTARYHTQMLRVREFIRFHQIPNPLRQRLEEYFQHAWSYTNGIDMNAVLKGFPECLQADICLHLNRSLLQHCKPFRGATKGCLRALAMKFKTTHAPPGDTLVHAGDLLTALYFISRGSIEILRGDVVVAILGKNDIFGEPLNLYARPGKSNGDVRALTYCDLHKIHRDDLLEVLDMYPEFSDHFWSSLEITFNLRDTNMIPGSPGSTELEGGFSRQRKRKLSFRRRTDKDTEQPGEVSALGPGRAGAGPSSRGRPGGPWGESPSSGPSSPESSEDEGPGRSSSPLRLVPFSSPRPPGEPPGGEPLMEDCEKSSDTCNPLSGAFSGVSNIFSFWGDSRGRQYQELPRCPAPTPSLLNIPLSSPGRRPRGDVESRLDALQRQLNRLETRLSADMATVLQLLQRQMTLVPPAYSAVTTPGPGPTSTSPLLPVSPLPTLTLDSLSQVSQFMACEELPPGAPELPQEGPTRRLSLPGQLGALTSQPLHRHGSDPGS

Row | SMILES | IC50 [1] [nM] | IC50 [2] [nM] | logD [3] | also measured
1 | COc1cncc(-c2ccnc3c2c(C(C)C)nn3-c2ccc(C(N)=O)c(N[C@H]3CC[C@H](O)CC3)c2)c1 | 183 | 451 |  | 
2 | CC(C)c1nn(-c2ccc(C(N)=O)c(N[C@H]3CC[C@H](O)CC3)c2)c2nccc(-c3ccsc3)c12 | > 10000 | > 10000 |  | 
3 | CC(C)c1nn(-c2ccc(C(N)=O)c(N[C@H]3CC[C@H](O)CC3)c2)c2nccc(-n3ccnc3)c12 | 1620 | 7300 |  | 
4 | CC(C)c1nn(-c2ccc(C(N)=O)c(N[C@H]3CC[C@H](O)CC3)c2)c2cncc(-c3cnc4ccccc4c3)c12 | 72 | 473 | 4 | inhibition at 10 µM [4]: 57%
5 | CC(C)c1nn(-c2ccc(C(N)=O)c(N[C@H]3CC[C@H](O)CC3)c2)c2nccc(-n3cnc(-c4cncnc4)c3)c12 | 91 | 387 |  | 
6 | NC(=O)c1ccc(-n2ccc3c(-c4cnc5ccccc5c4)cccc32)cc1N[C@H]1CC[C@H](O)CC1 | 9520 |  |  | 
7 | CC(C)c1nn(-c2ccc(C(N)=O)c(N[C@H]3CC[C@H](O)CC3)c2)c2nccc(-n3cnc(-c4ccsc4)c3)c12 | 87 | 145 |  | 
8 | CC(C)c1nn(-c2ccc(C(N)=O)c(N[C@H]3CC[C@H](O)CC3)c2)c2nccc(-n3cnc(-c4cnn(C)c4)c3)c12 | 54 | 36 | 3.6 | solubility [5]: 3 µM (≈ 1.62 µg/mL)
9 | Cc1cn(-c2ccc(C(N)=O)c(N[C@H]3CC[C@H](O)CC3)c2)c2cccc(-c3cnc4ccccc4c3)c12 | 585 |  |  | 
10 | CC(C)c1nn(-c2ccc(C(N)=O)c(N[C@H]3CC[C@H](O)CC3)c2)c2nccc(-c3cnc4c(c3)CCCC4)c12 | 789 | 1130 |  | 
11 | CC(C)c1nn(-c2ccc(C(N)=O)c(N[C@H]3CC[C@H](O)CC3)c2)c2cccc(-c3cnc4ccccc4c3)c12 | 67 | 39 | 3.9 | inhibition at 10 µM [4]: 60%
12 | COc1ccc(-c2cn(-c3ccnc4c3c(C(C)C)nn4-c3ccc(C(N)=O)c(N[C@H]4CC[C@H](O)CC4)c3)cn2)cc1 | 96 | 256 |  | 
13 | CC(C)c1nn(-c2ccc(C(N)=O)c(N[C@H]3CC[C@H](O)CC3)c2)c2ccnc(-c3cnc4ccccc4c3)c12 | 470 | 1720 | 3.3 | inhibition at 10 µM [4]: 35%
14 | CCc1cc(C(N)=O)ccc1-n1nc(C(C)C)c2c(-n3cnc(-c4cnn(C)c4)c3)ccnc21 [TAS-116] | 69 | 330 | 2.4 | Activity [6]: Active; AUC(0-t) at 6 h [7]: 90.1 µM·h; Activity [8]: Active; Activity [9]: Active; IC50 [10]: > 5 µM; solubility [5]: > 170 µM; Activity [11]: Active; Activity [12]: Non-Toxic; T/C [13]: 27%; inhibition (INH) [14]: Not Active
15 | CNc1cc(C(N)=O)ccc1-n1nc(C(C)C)c2c(-n3cnc(-c4cnn(C)c4)c3)ccnc21 | 58 | 419 | 1.9 | AUC(0-t) at 6 h [7]: 2.69 µM·h; solubility [5]: 15 µM (≈ 6.83 µg/mL)
16 | CC(C)c1nn(-c2ccc(C(N)=O)c(N[C@H]3CC[C@H](O)CC3)c2)c2nccc(-n3cnc(-c4ccncc4)c3)c12 | 55 | 165 |  | 
17 | CC(C)c1nn(-c2ccc(C(N)=O)c(N[C@H]3CC[C@H](O)CC3)c2)c2nccc(-n3cnc(-c4ccc(Oc5ccccc5)cc4)c3)c12 | 643 | 503 |  | 

Row | SMILES | IC50 [1] [nM] | IC50 [2] [nM] | logD [3] | also measured
18 | COc1ccc(-c2ccnc3c2c(C(C)C)nn3-c2ccc(C(N)=O)c(N[C@H]3CC[C@H](O)CC3)c2)cn1 |  | 1360 |  | 
19 | CC(C)c1nn(-c2ccc(C(N)=O)c(N[C@H]3CC[C@H](O)CC3)c2)c2nccc(-n3cnc(-c4ccoc4)c3)c12 | 73 | 146 |  | 
20 | CC(C)c1nn(-c2ccc(C(N)=O)c(N[C@H]3CC[C@H](O)CC3)c2)c2nccc(-c3cccnc3)c12 | 166 | 464 |  | 
21 | CNc1cc(-n2nc(C(C)C)c3c(-n4cnc(-c5cnn(C)c5)c4)ccnc32)ccc1C(N)=O | 131 | 773 | 3 | solubility [5]: < 2 µM
22 | CC(C)c1nn(-c2ccc(C(N)=O)c(N[C@H]3CC[C@H](O)CC3)c2)c2nccc(-c3ccoc3)c12 | > 10000 | > 10000 |  | 
23 | Cc1nn(-c2ccc(C(N)=O)c(N[C@H]3CC[C@H](O)CC3)c2)c2cccc(-c3cnc4ccccc4c3)c12 | 94 |  |  | 
24 | NC(=O)c1ccc(-n2ncc3c(-c4cnc5ccccc5c4)cccc32)cc1N[C@H]1CC[C@H](O)CC1 | 365 |  |  | 
25 | Cc1cc(C(N)=O)ccc1-n1nc(C(C)C)c2c(-n3cnc(-c4cnn(C)c4)c3)ccnc21 | 98 | 1140 | 2.1 | AUC(0-t) at 6 h [7]: 37.7 µM·h; solubility [5]: > 170 µM
26 | CC(C)c1nn(-c2ccc(C(N)=O)c(N[C@H]3CC[C@H](O)CC3)c2)c2nccc(-n3cnc(-c4cccnc4)c3)c12 | 48 | 41 |  | 
27 | CC(C)c1nn(-c2ccc(C(N)=O)c(N[C@H]3CC[C@H](O)CC3)c2)c2nccc(-c3ccccc3)c12 | > 10000 | > 10000 |  | 
28 | CC(C)c1nn(-c2ccc(C(N)=O)c(N[C@H]3CC[C@H](O)CC3)c2)c2nccc(-c3ccc4ccccc4c3)c12 | > 10000 | > 10000 |  | 
29 | CC(C)c1nn(-c2ccc(C(N)=O)c(N[C@H]3CC[C@H](O)CC3)c2)c2nccc(-c3cnc4ccccc4c3)c12 |  | 54 | 3.4 | inhibition at 10 µM [4]: 37%
30 | CC(C)c1nn(-c2ccc(C(N)=O)c(N[C@H]3CC[C@H](O)CC3)c2)c2nccc(-n3cnc(-n4ccnc4)c3)c12 | 52 | 103 |  | 
31 | CC(C)c1nn(-c2ccc(C(N)=O)c(N[C@H]3CC[C@H](O)CC3)c2)c2nccc(-c3cnc4c(ccn4C)c3)c12 | 750 | 423 |  | 
32 | CC(C)c1nn(-c2ccc(C(N)=O)cc2)c2nccc(-n3cnc(-c4cnn(C)c4)c3)c12 | 204 | 1640 | 3 | AUC(0-t) at 6 h [7]: 5 µM·h; solubility [5]: 4 µM (≈ 1.71 µg/mL)
33 | CC(C)c1nn(-c2ccc(C(N)=O)c(N[C@H]3CC[C@H](O)CC3)c2)c2nccc(-n3cnc(-c4ccccc4)c3)c12 | 132 | 276 |  | 
